Measured values taken from ChEMBL document CHEMBL5046221, “Identification of Pyrimidine-Based Lead Compounds for Understudied Kinases Implicated in Driving Neurodegeneration” (J Med Chem, 2022).

Tests used:
[1] = biological target: T1, Serine/threonine-protein kinase TBK1 (Homo sapiens, UniProt Q9UHD2); experiment: Displacement of tracer K5 from NLuc fused TBK1 (unknown origin) expressed in HEK293 cells by NanoBRET assay; assay type: cell-based
T1 sequence (Q9UHD2 whole entry): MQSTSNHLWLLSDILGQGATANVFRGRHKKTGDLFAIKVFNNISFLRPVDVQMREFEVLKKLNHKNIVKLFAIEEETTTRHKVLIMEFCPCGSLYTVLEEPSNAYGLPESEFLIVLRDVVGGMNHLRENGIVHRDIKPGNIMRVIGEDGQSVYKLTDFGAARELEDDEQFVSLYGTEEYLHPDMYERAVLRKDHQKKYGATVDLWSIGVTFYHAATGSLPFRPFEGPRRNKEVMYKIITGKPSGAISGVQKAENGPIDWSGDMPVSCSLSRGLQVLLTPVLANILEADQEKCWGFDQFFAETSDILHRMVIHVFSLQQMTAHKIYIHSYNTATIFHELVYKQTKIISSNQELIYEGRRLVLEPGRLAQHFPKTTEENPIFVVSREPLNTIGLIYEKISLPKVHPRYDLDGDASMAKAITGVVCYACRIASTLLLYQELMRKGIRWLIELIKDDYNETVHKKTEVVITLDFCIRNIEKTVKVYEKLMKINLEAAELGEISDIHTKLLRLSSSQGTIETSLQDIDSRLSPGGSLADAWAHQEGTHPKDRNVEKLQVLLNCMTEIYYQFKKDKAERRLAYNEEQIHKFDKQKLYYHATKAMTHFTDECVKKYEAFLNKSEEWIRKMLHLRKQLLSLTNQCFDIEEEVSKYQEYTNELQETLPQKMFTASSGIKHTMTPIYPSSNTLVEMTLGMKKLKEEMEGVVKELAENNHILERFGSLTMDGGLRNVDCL
Outline: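 HEK293 cells grown in DMEM with 10% FBS at 37 °C, 5% CO2. NanoBRET assay run in dose–response per manufacturer's protocol with tracer K-5 at 0.5 μM. SEM calculated for assays run more than once.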

[2] = biological target: T2, Serine/threonine-protein kinase 17B (Homo sapiens) (UniProt O94768); experiment: Inhibition of full length recombinant human DRAK2 using KKRPQRRYSNVF as substrate at 1 uM incubated for 120 mins in presence of [gamma-33P-ATP] by radiometric scintillation assay relative to control
T2 sequence (whole entry): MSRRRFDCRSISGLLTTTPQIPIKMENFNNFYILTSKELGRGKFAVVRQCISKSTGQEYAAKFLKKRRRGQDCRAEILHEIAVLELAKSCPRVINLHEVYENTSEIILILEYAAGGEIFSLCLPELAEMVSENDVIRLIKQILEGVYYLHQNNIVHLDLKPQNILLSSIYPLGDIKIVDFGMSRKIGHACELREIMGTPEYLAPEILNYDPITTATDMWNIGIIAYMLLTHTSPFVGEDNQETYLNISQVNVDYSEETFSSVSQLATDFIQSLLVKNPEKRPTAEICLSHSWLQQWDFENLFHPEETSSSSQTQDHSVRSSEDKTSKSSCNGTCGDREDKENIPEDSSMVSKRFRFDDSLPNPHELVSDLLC
Outline: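 Eurofins radiometric kinase assay with ATP at Km for each kinase. Compound was tested at a single 1 μM concentration in duplicate, and the result is reported as percent of control.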

[3] = biological target: T3, Myosin light chain kinase 2, skeletal/cardiac muscle (Homo sapiens, UniProt Q9H1R3); experiment: Inhibition of full length recombinant human MYLK2 using KKLNRTLSFAEPG as substrate incubated for 40 mins in presence of [gamma-33P-ATP] by radiometric scintillation assay
T3 sequence (Q9H1R3 whole entry): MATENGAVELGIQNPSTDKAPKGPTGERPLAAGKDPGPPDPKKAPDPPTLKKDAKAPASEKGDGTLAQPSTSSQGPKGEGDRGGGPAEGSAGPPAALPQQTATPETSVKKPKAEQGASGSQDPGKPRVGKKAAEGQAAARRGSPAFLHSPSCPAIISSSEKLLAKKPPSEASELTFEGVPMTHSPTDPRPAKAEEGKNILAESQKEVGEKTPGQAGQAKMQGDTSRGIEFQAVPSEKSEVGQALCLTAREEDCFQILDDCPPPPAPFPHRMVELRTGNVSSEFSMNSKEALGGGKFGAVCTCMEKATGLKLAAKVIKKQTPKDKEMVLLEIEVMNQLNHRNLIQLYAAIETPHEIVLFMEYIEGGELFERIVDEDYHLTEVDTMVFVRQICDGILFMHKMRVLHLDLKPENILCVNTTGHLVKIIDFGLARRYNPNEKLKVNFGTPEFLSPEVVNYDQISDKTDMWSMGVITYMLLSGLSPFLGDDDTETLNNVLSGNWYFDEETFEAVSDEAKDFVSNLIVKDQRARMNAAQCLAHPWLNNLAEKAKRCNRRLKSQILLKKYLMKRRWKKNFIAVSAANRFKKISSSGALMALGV
Outline: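 Eurofins radiometric enzymatic assay with ATP at Km for each kinase. IC50 was derived from a 9-point dose–response curve run in duplicate.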

[4] = biological target: T4, MAP/microtubule affinity-regulating kinase 4 (Homo sapiens, UniProt Q96L34); experiment: Displacement of tracer K5 from NLuc fused MARK4 (unknown origin) expressed in HEK293 cells by NanoBRET assay; assay type: cell-based
T4 sequence (Q96L34 whole entry): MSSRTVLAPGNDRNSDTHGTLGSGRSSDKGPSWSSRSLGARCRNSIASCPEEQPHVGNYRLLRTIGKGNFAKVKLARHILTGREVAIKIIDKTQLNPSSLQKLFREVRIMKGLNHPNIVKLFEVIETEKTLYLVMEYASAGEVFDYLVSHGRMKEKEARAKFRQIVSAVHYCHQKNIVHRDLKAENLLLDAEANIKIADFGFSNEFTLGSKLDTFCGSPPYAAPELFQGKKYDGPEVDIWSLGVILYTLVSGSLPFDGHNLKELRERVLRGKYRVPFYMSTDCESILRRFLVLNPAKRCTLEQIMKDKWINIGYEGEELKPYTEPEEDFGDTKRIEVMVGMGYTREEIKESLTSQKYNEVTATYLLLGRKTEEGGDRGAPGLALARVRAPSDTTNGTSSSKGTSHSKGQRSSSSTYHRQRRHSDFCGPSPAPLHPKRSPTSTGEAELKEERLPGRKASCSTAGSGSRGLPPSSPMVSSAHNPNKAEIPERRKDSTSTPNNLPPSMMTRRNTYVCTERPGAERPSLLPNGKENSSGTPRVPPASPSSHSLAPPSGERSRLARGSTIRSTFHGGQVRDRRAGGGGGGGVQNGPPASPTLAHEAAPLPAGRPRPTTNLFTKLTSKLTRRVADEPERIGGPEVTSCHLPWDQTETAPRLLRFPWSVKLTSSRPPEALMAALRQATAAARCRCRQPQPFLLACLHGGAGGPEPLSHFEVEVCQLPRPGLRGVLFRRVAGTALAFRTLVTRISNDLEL

[5] = biological target: MAP/microtubule affinity-regulating kinase 3 (Homo sapiens, UniProt P27448); experiment: Displacement of tracer K9 from NLuc fused MARK3 (unknown origin) expressed in HEK293 cells by NanoBRET assay; assay type: cell-based
MAP/microtubule affinity-regulating kinase 3, sequence (P27448 whole entry, the tested form may be a part): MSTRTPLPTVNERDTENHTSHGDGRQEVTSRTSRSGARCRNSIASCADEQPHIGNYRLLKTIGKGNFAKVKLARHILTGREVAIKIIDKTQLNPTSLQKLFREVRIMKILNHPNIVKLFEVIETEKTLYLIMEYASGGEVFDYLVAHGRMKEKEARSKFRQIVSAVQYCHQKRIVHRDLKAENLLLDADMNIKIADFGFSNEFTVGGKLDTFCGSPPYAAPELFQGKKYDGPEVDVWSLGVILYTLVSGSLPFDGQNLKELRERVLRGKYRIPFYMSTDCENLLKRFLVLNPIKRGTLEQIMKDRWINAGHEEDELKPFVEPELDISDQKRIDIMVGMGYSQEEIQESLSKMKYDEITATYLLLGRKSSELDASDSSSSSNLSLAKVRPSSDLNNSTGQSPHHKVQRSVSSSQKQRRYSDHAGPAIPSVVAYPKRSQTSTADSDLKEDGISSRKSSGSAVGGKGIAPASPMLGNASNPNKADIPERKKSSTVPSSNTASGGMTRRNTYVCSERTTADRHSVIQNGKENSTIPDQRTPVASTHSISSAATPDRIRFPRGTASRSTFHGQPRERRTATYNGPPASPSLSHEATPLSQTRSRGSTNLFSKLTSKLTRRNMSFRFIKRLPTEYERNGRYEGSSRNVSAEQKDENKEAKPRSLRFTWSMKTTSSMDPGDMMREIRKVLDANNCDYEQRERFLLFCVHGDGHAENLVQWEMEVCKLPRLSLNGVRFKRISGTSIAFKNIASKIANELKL

[6] = Kinetic solubility of compound in PBS at pH 7.4 incubated for 24 hrs by chemiluminscent nitrogen detection method; assay type: physicochemical; details: buffer, pH 7.4, 24 h
Outline: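 Filtrates were quantified by total chemiluminescent nitrogen determination against a calibration curve, with correction for background nitrogen from DMSO and medium.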

[7] = biological target: T3, Myosin light chain kinase 2, skeletal/cardiac muscle; experiment: Inhibition of NanoLuc-fused MYLK2 (unknown origin) expressed in HEK293 cells incubated for 2 hrs by NanoBRET assay; assay type: cell-based
Outline: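 Cellular NanoBRET target-engagement assays were run by Carna Biosciences to the manufacturer's protocol. Dose–response was in singlicate, with compounds tested at concentrations up to 10 μM.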

[8] = biological target: T5, Serine/threonine-protein kinase 17A (Homo sapiens, UniProt Q9UEE5); experiment: Displacement of tracer K9 from NLuc fused DRAK1 (unknown origin) expressed in HEK293 cells by NanoBRET assay; assay type: cell-based
T5 sequence (Q9UEE5 whole entry): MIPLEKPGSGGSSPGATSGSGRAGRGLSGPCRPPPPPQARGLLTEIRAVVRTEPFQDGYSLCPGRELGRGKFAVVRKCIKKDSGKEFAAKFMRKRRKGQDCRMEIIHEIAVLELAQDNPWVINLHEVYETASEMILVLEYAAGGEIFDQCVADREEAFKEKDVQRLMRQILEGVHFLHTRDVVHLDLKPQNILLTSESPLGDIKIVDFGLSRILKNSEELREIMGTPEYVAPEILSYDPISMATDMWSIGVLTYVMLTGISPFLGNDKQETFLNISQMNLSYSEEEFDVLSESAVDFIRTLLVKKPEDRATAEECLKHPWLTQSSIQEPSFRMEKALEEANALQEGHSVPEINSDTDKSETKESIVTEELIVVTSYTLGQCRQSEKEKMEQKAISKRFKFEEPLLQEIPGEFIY

[9] = Effective permeability in PBS at 7.4 incubated for 5 hrs by PAMPA analysis; assay type: ADME; details: pH 7.4, 5 h
Outline: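 PAMPA: DMSO stocks were diluted in PBS pH 7.4 and placed in the donor compartment, with PBS pH 7.4 in the acceptor, for 5 h. Both compartments were quantified by CLND against a calibration curve, with background nitrogen correction. Effective permeability was calculated from donor and acceptor concentrations using measured rather than assumed solubility.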

IC50 [1]: > 10 µM
% control [2]: 91%
IC50 [3]: 0.479 µM
IC50 [4]: > 10 µM
IC50 [5]: > 10 µM
Kinetic solubility [6]: 177 µM
IC50 [7]: 3.67 µM
IC50 [8]: > 10 µM
Peff [9]: 6.23 10^-8cm/s
SMILES: Cc1nn(CC(F)(F)F)cc1Nc1nccc(NCCc2cnc[nH]2)n1
